Measurements from ChEMBL document CHEMBL1142099, “Paecilodepsipeptide A, an antimalarial and antitumor Cyclohexadepsipeptide from the insect pathogenic fungus Paecilomyces cinnamomeus BCC 9616” (J Nat Prod, 2007).
Active and inactive are the calls of the source. The calls are words filed in the database; no cut-off is given here.

Assays:
[1] = tested on: KB; assay: Cytotoxicity against human KB cells; type: cell-based; details: for Activity: human, kb
Outline: (§1)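 Colorimetric cytotoxicity assay on KB (oral human epidermoid carcinoma), BC (human breast cancer) and Vero (African green monkey kidney fibroblast) cells; IC50 determined, Vero tested up to 67 µM (50 µg/mL). Ellipticine used as reference standard.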

[2] = tested on: Vero; assay: Cytotoxicity against African green monkey Vero cells upto 67 uM; type: cell-based; details: chlorocebus sabaeus; outline: as §1
[3] = Cytotoxicity against human BC cells; type: cell-based; details: for Activity: human, bc; outline: as §1
[4] = tested on: Plasmodium falciparum; assay: Antimalarial activity against Plasmodium falciparum K1; type: functional, organism-based
Outline: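 P. falciparum K1 (multidrug-resistant strain) tested by microculture radioisotope technique; IC50 determined. Dihydroartemisinin used as reference standard.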

SMILES	IC50 ([1]; Homo sapiens, KB)	Activity [2]	IC50 ([3]; Homo sapiens, BC)	IC50 [4]	Activity [1]	Activity [3]	Activity [4]
CC(C)=CCOc1ccc(C[C@H]2NC(=O)[C@@H](C)NC(=O)[C@@H](Cc3ccc(O)cc3)NC(=O)CNC(=O)[C@H](C)NC(=O)[C@H](Cc3ccccc3)OC2=O)cc1 [PAECILODEPSIPEPTIDE A]	5.9 µM	Not Active	6.6 µM	4.9 µM			
CC(C)=CCOc1ccc(C[C@@H](NC(=O)[C@@H](C)NC(=O)[C@@H](Cc2ccc(O)cc2)NC(=O)CNC(=O)[C@H](C)NC(=O)[C@@H](O)Cc2ccccc2)C(=O)O)cc1 [PAECILODEPSIPEPTIDE B]		Not Active			Not Active	Not Active	inactive
COC(=O)[C@@H](Cc1ccc(OCC=C(C)C)cc1)NC(=O)[C@@H](C)NC(=O)[C@@H](Cc1ccc(O)cc1)NC(=O)CNC(=O)[C@H](C)NC(=O)[C@@H](O)Cc1ccccc1 [PAECILODEPSIPEPTIDE C]		Not Active			Not Active	Not Active	inactive
